# Laboratory results from ChEMBL document CHEMBL1150578, “Potent antiviral potamogetonyde and potamogetonol, new furanoid labdane diterpenes from Potamogeton malaianus” (J Nat Prod, 2001).
# Columns and labels:
# [1] = Cytotoxicity against Aedes albopictus C6/36 cells after 24 hrs by MTT assay; assay type: functional, cell-based; conditions: C6/36, 24 h
# Method in brief: (§1)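 C6/36 cells in MEM with 10% FCS and 1.1 g/L Na2CO3, at 28 °C, antibiotic-free stock. Seeded 1.6 × 10^4 cells/well and left 48 h to attach. Exposed 24 h to 1:2 serial dilutions from 200 to 1.56 µg/mL (top dose in 1% DMSO) with penicillin/streptomycin. Then 24 h recovery in fresh medium. MTT 4 h, formazan dissolved in DMSO/glycine buffer pH 10.5, OD 570 nm. Four wells per point; IC50 by metabolic competence.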
# [2] = tested on: Vero; test: Cytotoxicity against african green monkey Vero cells by SRB assay; assay type: cell-based; conditions: Chlorocebus sabaeus
# [3] = tested on: Human alphaherpesvirus 1; test: Antiviral activity against HSV1 infected in african green monkey Vero cells after 72 hrs by SRB assay; assay type: functional, organism-based; conditions: Human alphaherpesvirus 1, Vero
# Method in brief: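 HSV-1 (30 PFU) added to wells with test samples (final 20–50 µg/mL), then Vero cells plated at 1 × 10^5 cells/mL. Vero cells grown in MEM with 10% heat-inactivated FBS and antibiotics. Incubated 72 h at 37 °C, 5% CO2. Cells then fixed and stained, and OD read at 510 nm. Acyclovir was the reference.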
# [4] = Cytotoxicity against human BC cells by SRB assay; assay type: functional, cell-based
# [5] = Cytotoxicity against Spodoptera frugiperda Sf9 cells after 24 hrs by MTT assay; assay type: functional, cell-based; conditions: Sf9, 24 h
# Method in brief: as §1, with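 “Seeded” for “C6/36 cells in MEM with 10% FCS and 1.1 g/L Na2CO3, at 28 °C, antibiotic-free stock. Seeded”, “4” for “1.6”, “10^3” for “10^4”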
# [6] = tested on: Mycobacterium tuberculosis; test: Antimycobacterial activity against Mycobacterium tuberculosis H37Ra by microplate alamar blue assay; assay type: functional
# [7] = tested on: KB; test: Cytotoxicity against human KB cells by SRB assay; assay type: functional, cell-based
SMILES,IC50 [1],IC50 [2],IC50 [3],IC50 [4],IC50 [5],MIC [6],IC50 [7]
C=C1CC[C@@H]2[C@](C)(COC(C)=O)CCC[C@@]2(C=O)[C@@H]1CCc1ccoc1 [POTAMOGETONYDE],30 µg/mL,31 µg/mL,8 µg/mL,> 20 µg/mL,11 µg/mL,100 µg/mL,> 20 µg/mL
NNC(=O)c1ccncc1 [ISONIAZID],,,,,,0.04 µg/mL,
C=C1CC[C@@H]2[C@@]3(C)CCC[C@@]2(C(=O)OC3)[C@@H]1CCc1ccoc1 [POTAMOGETONIN],22 µg/mL,> 50 µg/mL,> 20 µg/mL,> 20 µg/mL,15 µg/mL,100 µg/mL,> 20 µg/mL
Nc1nc2c(ncn2COCCO)c(=O)[nH]1 [ACYCLOVIR],,,2 µg/mL,,,,
C=C1CC[C@@H]2[C@](C)(COC(C)=O)CCC[C@@]2(CO)[C@@H]1CCc1ccoc1 [POTAMOGETONOL],43 µg/mL,28 µg/mL,3 µg/mL,> 20 µg/mL,23 µg/mL,50 µg/mL,> 20 µg/mL
CO[C@@]12[C@H](COC(N)=O)C3=C(C(=O)C(C)=C(N)C3=O)N1C[C@@H]1N[C@@H]12 [MITOMYCIN],3 µg/mL,,,,3 µg/mL,,
Cc1c2ccncc2c(C)c2c1[nH]c1ccccc12 [ELLIPTECINE],,0.4 µg/mL,,0.1 µg/mL,,,0.1 µg/mL
C=C1CC[C@@H]2[C@@]3(C)CCC[C@@]2(C(=O)OC3)[C@@H]1CC(=O)c1ccoc1,72 µg/mL,> 50 µg/mL,> 20 µg/mL,> 20 µg/mL,26 µg/mL,100 µg/mL,> 20 µg/mL
NC[C@H]1O[C@H](O[C@H]2[C@H](O)[C@@H](O[C@H]3O[C@H](CO)[C@@H](O)[C@H](N)[C@H]3O)[C@H](N)C[C@@H]2N)[C@H](O)[C@@H](O)[C@@H]1O.O=S(=O)(O)O [KANAMYCIN SULFATE],,,,,,2 µg/mL,
